From PubChem BioAssay
STAT3 inh: reduces IL-6 driven STAT3 reporter signal. U3A cells, IL-6 STAT3-luciferase reporter, luminescence; host cell line lacks STAT1. inhibition, % at 5.5 µM. 190,000 tested, 0.89% active. AID 862;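 active = inhibition above the mean inhibition across all screened compounds plus 3 SD, cut at about 44% in these data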
APP 5'UTR act: APP 5'UTR luciferase reporter activation | SH-SY5Y APP 5'UTR luciferase reporter, luminescence; zero percent = DMSO vehicle wells | activation, % at 2 µM | 190,000 tested, 1% active | AID 1276;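 active = activation above a set limit, based on mean plus 3 SD of controls, cut at about 140% in these data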
STAT1 inh: STAT1 signaling inhibition; NIH 3T3 STAT1-luciferase reporter, IFN-gamma, luminescence; AID 920; 200,000 tested, 0.35% active; inhibition, % at 5.5 µM;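 active = inhibition above a set limit, the mean inhibition across all tested compounds plus 3 SD, cut at about 34% in these data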
STAT1 act: STAT1 signaling activation; NIH 3T3 STAT1-luciferase reporter, IFN-gamma, luminescence; 100% = IFN-gamma alone, no compound; AID 932; activation (% of control), % at 5.5 µM; 200,000 tested, 2.6% active;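 active = activation above the screen-wide mean activation plus 3 SD, cut at about 130% in these data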
NF-kB expr up: NF-kB expression increase, human neuronal cells | NF-kB reporter expression; hits give high values | fold change at 12.5 µM | 190,000 tested, 1.6% active | AID 1239; in the data active = fold change above about 3.3
STAT3 act: STAT3 signaling activation; U3A cells, IL-6 STAT3-luciferase reporter, luminescence; 100% = signal with IL-6 EC80 alone; activation (% of control), % at 5.6 µM; 190,000 tested, 0.91% active; AID 871;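 active = activation above the screen-wide mean of compound activation plus 3 SD, cut at about 130% in these data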
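Assay system – human STAT1-deficient U3A cells with stable STAT3-luciferase reporter · Also added – IL-6 (33 ng/mL) · Schedule – compound 1 h, then IL-6 6 h at 37 °C · Technique – reporter luminescence signal · Evaluation – % activation versus median of IL-6-stimulated wells · Benchmarks – IL-6-only wells as 100% reference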
Hits are given with their value; n = inactive; x = no result given. In the library only some 5.1% were active in any assay of this set; here they are far more common.

SMILES	STAT3 inh	APP 5'UTR act	STAT1 inh	STAT1 act	NF-kB expr up	STAT3 act
Cn1c(=O)oc2cc(S(=O)(=O)NCCC(=O)N3CC=C(c4ccccc4)CC3)ccc21	n	n	n	n	n	n
CCN(CC)S(=O)(=O)c1c(OC)cc(C)c(Cl)c1C	n	n	n	n	n	n
Cc1nc2ccccc2nc(C)c1=NOCc1cccc(Cl)c1	x	n	n	n	n	x
Cc1cccc(-n2ncc3c(NCc4cccs4)ncnc32)c1	n	n	n	131	n	n
CCCCn1c(N)c(NCCC)c(=O)[nH]c1=O	n	n	n	n	n	n
COc1ccc(CC2(CO)CCN(CC3=CC[C@H]4C[C@@H]3C4(C)C)CC2)cc1	n	n	n	n	n	n
COc1ccc2nc(NC(=S)NC(=O)c3ccco3)sc2c1	n	161	n	146	n	n
O=[N+]([O-])c1ccccc1CN1CCN(Cc2c[nH]c3ccccc23)CC1	n	n	n	n	n	135
O=C(CC1CCC1)NC(c1ccccc1)c1ccccc1	n	n	n	n	n	n
CCN(C(=S)Nc1ccc(C(C)=O)cc1)C1CCCCC1	n	n	n	n	n	n
COc1ccc(C(=O)Nc2nnc(-c3cccs3)s2)cc1	n	n	n	n	3.3	157
COc1ccc(NC(=O)c2ccc(N(C)S(C)(=O)=O)cc2)cc1OC	n	n	n	n	n	n
CCOC(=O)CC(NS(=O)(=O)c1ccc(OC)c(C)c1)c1cccc([N+](=O)[O-])c1 (configuration not stated)	n	n	n	n	n	n
Cc1cc(N2CCC(C)CC2)n2nc(C)c(-c3ccccc3)c2n1	n	n	n	n	n	n
CN(CC(=O)Nc1ccccc1-c1ccccc1)Cc1ccccc1Cl	n	n	n	n	n	n
C(=N\Nc1ccccn1)/c1ccc2c(c1)OCCO2	n	140	n	137	n	n
C=CCSc1nc(C)c(Cc2cccc3ccccc23)c(=O)[nH]1	n	n	n	n	n	n
C(=N\Nc1nc2ccccc2[nH]1)/c1c[nH]c2ccccc12	n	n	n	130	n	n
COc1ccc2nc(/N=C(\N)NC(=O)C(C)(C)C)nc(C)c2c1	n	n	n	129	n	n
CC(C)c1ccc(/C=C/c2ccc(=O)n(C)n2)cc1	n	n	n	130.8	7.47	n
O=C(c1cc2nc(-c3ccc(F)cc3)cc(C(F)(F)F)n2n1)N1CCCCC1c1cccnc1 (configuration not stated)	57	n	35	n	n	n
CCC1CCC(c2nnc(-c3ccc([N+](=O)[O-])cc3)o2)CC1 (configuration not stated)	n	n	n	n	n	n
COc1ccc(C2=C(C#N)C(=O)OC2)cc1	n	n	36	n	n	n
O=C(NC(Nc1nc2ccc([N+](=O)[O-])cc2s1)(C(F)(F)F)C(F)(F)F)c1ccccc1Cl	92	n	47	n	n	n
O=C(CSc1nnc(-c2ccc(O)cc2)o1)Nc1ccc2c(c1)OCCO2	n	135.3	n	n	n	n
SMILES	STAT3 inh	APP 5'UTR act	STAT1 inh	STAT1 act	NF-kB expr up	STAT3 act
O=[N+]([O-])c1ccccc1NCCOc1ccccc1	n	n	n	129.4	n	n
CCC(CC)c1nnc(NC(=O)c2ccc3ccccc3n2)s1	n	n	n	152	4.9	152
COC(=O)c1cc(-c2c(C)nn(-c3ccccc3)c2C)n[nH]1	n	n	n	n	5.94	n
COc1ccc(-c2c(C)[nH]n3c(=O)c(Cc4ccccc4)c(C)nc23)cc1	n	n	n	n	n	n
Cc1ccc2nc(NC(=O)COC(=O)c3ccco3)sc2c1	n	n	n	n	n	n
CCCC(C)NC1=NCCCCC1 (configuration not stated)	n	n	n	n	n	n
COc1ccc(NC(=O)C(CC(C)C)NC(=O)C2CCCCC2)c(OC)c1 (configuration not stated)	n	n	n	n	n	n
Cn1nnc2cc(C(=O)Nc3ccc(Cl)cc3)ccc21	n	n	n	132	n	n
N#C/C(=N\Nc1ccc(F)cc1)C(=N)N1CCCCCC1	n	185.2	n	150.1	7.72	n
CCCN1C=CC(=C2C(=O)c3ccccc3C2=O)C=C1	113	n	92	n	n	n
COc1ccccc1C(=O)NNC(=O)c1cccc(Cl)c1	n	142	n	n	3.6	n
COc1ccc(NC(=O)/C=C/c2cc(OC)c(OC)c(OC)c2)cn1	n	n	n	n	n	n
COc1ccc2c(c1)CCc1c(C(=O)NCCN3CCOCC3)noc1-2	n	n	n	n	n	n
